Source: ChEMBL document CHEMBL4316634, “Immunomodulatory Biscembranoids and Assignment of Their Relative and Absolute Configurations: Data Set Modulation in the Density Functional Theory/Nuclear Magnetic Resonance Approach” (J Nat Prod, 2019)
Activity calls are given as the source filed them. No cut-off for these calls is given here.

Key:
Splenocyte [1] = experiment: Immunomodulatory activity in C57BL/6 mouse splenocytes assessed as reduction in CD4+/CD8+ cells ratio at 3 uM incubated for 24 hrs by flow cytometric analysis; assay type: functional, cell-based
Method in brief: (§1)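 C57BL/6 splenocytes given compounds at 3 μM for 24 h under Con A-induced activation, with Con A (5 μg/mL) as positive control. Cells were stained with PE-CD3, FITC-CD4 and Percp/cy5.5-CD8. CD3+, CD4+ and CD8+ percentages were measured by flow cytometry, and the CD4+/CD8+ ratio was derived from them. Values are mean ± SD, n = 3.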

Splenocyte [2] = experiment: Cytotoxicity in C57BL/6 mouse splenocytes assessed as effect on cell viability at 3 uM by FACScan flow cytometry; assay type: cell-based
Method in brief: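 Splenocytes at 2 × 10^6 cell/mL from C57BL/6 mice exposed to compounds at 3 μM for 24 h, with Con A (5 μg/mL) as positive control. Cells were then collected, washed in PBS and read at once by flow cytometry for apoptosis.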

Splenocyte [3] = experiment: Immunomodulatory activity in C57BL/6 mouse splenocytes assessed as increase in CD4+/CD8+ cells ratio at 3 uM incubated for 24 hrs by flow cytometric analysis; assay type: functional, cell-based; method in brief: as §1
Splenocyte [4] = experiment: Immunomodulatory activity in C57BL/6 mouse splenocytes assessed as induction of CD3+ T cells proliferation at 3 uM incubated for 24 hrs by flow cytometric analysis; assay type: functional, cell-based; method in brief: as §1

Row | Structure (SMILES) | Activity (Splenocyte [1]) | Activity (Splenocyte [2]) | Activity (Splenocyte [3]) | Activity (Splenocyte [4])
1 | CC(=O)O[C@H]1C/C(C)=C/CC/C(C)=C\C(=O)C[C@@]23C(=O)O[C@@H]([C@@H]1C(C)C)[C@@H]2CC(C)=C1CCC2=CCC[C@@](C)(OC2=O)[C@@H](O)CC/C(C)=C\[C@@H]13 | Active | Non-Toxic | – | –
2 | CC1=C2CCC3=CCC[C@@](C)(OC3=O)[C@@H](O)CC/C(C)=C/[C@@H]2[C@]23CC(=O)C[C@@H](C)CC/C=C(\C)CC(=O)[C@@H](C(C)C)[C@H](OC2=O)[C@@H]3C1 | – | Non-Toxic | – | –
3 | CC(=O)O[C@H]1C/C(C)=C/CC[C@H](C)CC(=O)C[C@@]23C(=O)O[C@@H]([C@@H]1C(C)C)[C@@H]2CC(C)=C1CCC2=CCC[C@@](C)(OC2=O)[C@@H](O)CC/C(C)=C/[C@@H]13 | – | Non-Toxic | Active | –
4 | CC(=O)O[C@H]1C/C(C)=C/CC/C(C)=C/C(=O)C[C@@]23C(=O)O[C@@H]([C@@H]1C(C)C)[C@@H]2CC(C)=C1CCC2=CCC[C@@](C)(OC2=O)[C@@H](O)CC/C(C)=C/[C@@H]13 | – | Non-Toxic | Active | Active
5 | CC(=O)O[C@H]1C/C(C)=C/CC[C@H](C)CC(=O)C[C@@]23C(=O)O[C@@H]([C@@H]1C(C)C)[C@@H]2CC(C)=C1CCC2=CCC[C@@](C)(OC2=O)[C@@H](O)CC/C(C)=C\[C@@H]13 | – | Non-Toxic | – | –
6 | CC(=O)O[C@H]1C/C(C)=C/C/C=C(/C)CC(=O)C[C@@]23C(=O)O[C@@H]([C@@H]1C(C)C)[C@@H]2CC(C)=C1CCC2=CCC[C@@](C)(OC2=O)[C@@H](O)CC/C(C)=C/[C@@H]13 | – | Non-Toxic | – | Active
7 | CC(=O)O[C@H]1C/C(C)=C/CC/C(C)=C\C(=O)C[C@@]23C(=O)O[C@@H]([C@@H]1C(C)C)[C@@H]2CC(C)=C1CCC2=CCC[C@@](C)(OC2=O)[C@@H](O)CC/C(C)=C/[C@@H]13 | – | Non-Toxic | – | –
